# Screening results from PubChem.
# An excerpt weighted towards active compounds, which were near 2.1% of everything screened.
# Runt-CBFb FRET: Runt domain-CBFb interaction inhibition; AID 1496; Cerulean-Runt/Venus-CBFb FRET ratio 530/480, 1 h; Q01196+Q13951; inhibition, % at 20 µM; actives 0.46% (n = 220,000);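 active = inhibition over about 50% at 20 µM in the single-dose screen, limit read from the data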;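 note: 0% = DMSO wells and 100% = excess unlabeled CBFb competitor control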
# Target sequence (Q01196 whole entry, looked up, the tested form may be a part): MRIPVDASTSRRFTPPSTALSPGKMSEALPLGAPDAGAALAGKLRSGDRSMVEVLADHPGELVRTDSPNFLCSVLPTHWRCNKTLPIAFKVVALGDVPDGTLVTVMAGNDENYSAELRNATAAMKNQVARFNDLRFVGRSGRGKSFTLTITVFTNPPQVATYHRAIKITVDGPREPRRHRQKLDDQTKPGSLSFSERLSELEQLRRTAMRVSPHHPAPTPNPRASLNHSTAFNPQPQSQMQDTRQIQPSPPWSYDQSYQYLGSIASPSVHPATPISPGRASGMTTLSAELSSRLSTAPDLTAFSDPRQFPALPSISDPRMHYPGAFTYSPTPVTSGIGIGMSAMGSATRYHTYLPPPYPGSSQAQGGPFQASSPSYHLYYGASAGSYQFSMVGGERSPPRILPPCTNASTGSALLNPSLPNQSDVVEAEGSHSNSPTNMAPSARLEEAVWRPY
# Target sequence (Q13951 whole entry, looked up, the tested form may be a part): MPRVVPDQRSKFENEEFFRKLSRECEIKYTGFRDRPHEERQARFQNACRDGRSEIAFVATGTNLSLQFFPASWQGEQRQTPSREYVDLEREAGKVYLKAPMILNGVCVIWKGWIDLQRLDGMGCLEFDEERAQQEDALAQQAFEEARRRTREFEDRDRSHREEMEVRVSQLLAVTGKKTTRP
#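 Assay system: Cerulean-Runt domain fusion protein, energy donor; Signal: fluorescence energy transfer, 422 nm excitation, 530/480 nm emission; Timing: 1 h compound exposure, room temperature; Control set: unlabeled CBFb; Medium: Tris buffer pH 7.5 with salts and BSA; Compound: single test concentration of 20 µM, 1% DMSO final; Probe or stimulus: Venus-CBFb 100 nM.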
# p-CIP stab down: compounds decreasing mouse p/CIP protein stability; decrease of EGFP signal, % at 10 µM; AID 1984; F442A p/CIP-EGFP cells, EGFP fluorescence, 16 h; Q05BA5; actives 0.01% (n = 290,000);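 active = EGFP signal decrease of at least 30% at 10 µM or well 3 SD below plate mean, unless failing retest; inactive = the rest, including hits failing retest or dose response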
# RanGTP-Imp inh: disruptors of Ran-importin-beta complex formation – biochemical, FRET, CFP-Ran, YFP-importin-beta, homogeneous, primary screen | cell-free CFP-Ran/YFP-importin-beta FRET ratio | inhibition, % (no concentration beside the values) | actives 1.1% (n = 300,000);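 active = more than half of the replicate wells show a fall in the fluorescence ratio signal beyond about 16%, limit read from the data, passing the limit was not always enough; inconclusive = exactly half of the replicate wells pass the set limit; inactive = fewer than half of replicates pass the limit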;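 note: 0% = DMSO wells and 100% = Ran loaded with GDP instead of GTP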
# Hck Nef HTS: human Hck-Nef kinase inhibition; AID 463187; Recombinant Hck-YEEI plus Nef, Z-Lyte FRET kinase assay; actives 0.68% (n = 220,000); inhibition, % at 20 µM; P08631;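 active = Hck-Nef kinase inhibition above about 50%, limit read from the data; inactive = inhibition below that limit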;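 note: 0% = DMSO with Hck plus Nef and 100% = Hck alone without Nef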
# Pemphigus Ab inh: blocks pemphigus antibody binding to human desmoglein-3. P32926. DSG3-coupled beads, scFv-anti-DSG3-GFP binding, flow cytometry; hits give low values. binding (percent of control), % at 10 µM. actives 0.48% (n = 310,000);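 active = binding more than 3 SD below its plate's average and above zero; inconclusive = below that plate limit but binding exactly zero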;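 note: hits lower antibody fragment binding to DSG3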
# Runt-SMMHC FRET: Runt domain-CBFb-SMMHC interaction inhibition; Cerulean-Runt/Venus-CBFb-SMMHC FRET ratio 530/480, 1 h; inhibition, % at 20 µM; actives 0.74% (n = 220,000); AID 1434;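 active = mean inhibition across duplicate retests at 20 µM reaching about 50%, limit read from the data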;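 note: 0% = DMSO wells and 100% = wells with excess untagged CBFb-SMMHC; inhibitors lower the FRET ratio by blocking Runt binding to CBFb-SMMHC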
# Runt-CBFb TRFRET: disrupts human RUNX1 Runt domain binding to CBFb; shares compounds with Runt-CBFb FRET; TR-FRET RUNX1 Runt domain-CBFb binding; inhibition, % at 20 µM; actives 20% (n = 480); in the data active = inhibition above about 40%
# The depositor's hits bear a star; i = inactive; u = inconclusive; x = no result given; + = active, no number.
SMILES,Runt-CBFb FRET,p-CIP stab down,RanGTP-Imp inh,Hck Nef HTS,Pemphigus Ab inh,Runt-SMMHC FRET,Runt-CBFb TRFRET
C[C@H](CO)N1C[C@H](C)[C@@H](CN(C)S(C)(=O)=O)Oc2c(NC(=O)C3CC3)cccc2C1=O,x,x,x,x,96,x,x
N=c1oc2ccc3ccccc3c2cc1-c1nnc2n1CCCCC2,52*,-13,x,23,104,108*,-6
CNc1nnc(-c2cc3ccccc3oc2=O)s1,-108,-4,-2,-1,101,-213,x
CC1=C(C(=O)OCCOC(C)C)C(c2cccnc2)C2=C(CCCC2=O)N1 (configuration not stated),25,-12,2,13,96,46,x
Cc1cccn2c(=O)c3cc(C(=O)N(C)C)n(C)c3nc12,-11,-1,-5,23,106,-24,x
COc1ccc(N2C(=O)C(Cl)=C(Oc3cccc(OC)c3)C2=O)cc1,57*,-19,x,31,95,44,43*
CC(=O)Oc1cc2oc(=O)cc(C)c2cc1Cl,79*,-6,13,+,115,113*,-57
CCN(CC)C(CNC(=O)CSc1nnnn1-c1c(C)cccc1C)c1ccco1 (configuration not stated),x,x,x,x,108,x,x
Oc1ccc(N=Cc2ccc(-c3cccs3)s2)cc1,69*,-5,28*,1,95,x,50*
O=C(NNc1cc(Br)c(O)c(Br)c1)c1ccccc1,78*,5,-4,14,85,36,45*
O=C(NCc1ccncc1)/C(=N/O)c1ccccc1,0,-8,1,1,75*,2,x
CCOC(=O)N/N=C/c1c(F)c(F)c(F)c(F)c1F,50*,-7,x,4,85,1,-14
Cc1ccc(C(=O)/C=C/C(=O)c2ccc(C)cc2)cc1,54*,3,3,35,110,50,19
Cc1cc(Br)ccc1NC(=O)CN(C)C(=O)C1=COCCO1,x,x,x,x,100,x,x
CCOC(=O)c1c(/N=C/N(C)C)sc(/C=N/Nc2ccccc2)c1-c1ccccc1,71*,0,-14,9,103,131*,-12
Cc1cc(C)c2c(=O)n3c(nc2c1)C(Cc1ccc(O)cc1)NC(=O)c1cc2ccccc2cc1-3 (configuration not stated),x,x,x,x,107,x,x
C=CCN(C(=O)c1ccc2snnc2c1)c1ccccc1,x,0,3,x,96,x,x
Cc1c(Cl)cccc1NC(=O)C1=COCCO1,x,x,0,x,104,x,x
CCOC(=O)c1c(NC(=O)c2ccccc2)sc2c1CCc1ccccc1-2,55*,-1,1,8,89,27,6
Cc1nn(-c2ccccc2)cc1C(c1c(N)[nH]c(=S)[nH]c1=O)c1c(N)[nH]c(=S)[nH]c1=O,56*,-9,-1,29,99,41,58*
Cc1cccn2c(=O)c3cc(C(=O)NCCCn4ccnc4)n(C)c3nc12,2,2,4,19,x,11,x
CCOC(=O)c1cc2c(=O)n3ccccc3nc2n(CCOC)c1=NC(=O)C(C)(C)C,77*,-2,77*,101*,99,-16,-7
CCC(=O)/C=C1/Sc2ccccc2N1CC,55*,-7,1,6,x,44,12
Cc1nn(CCC(=O)O)c2nc(-c3cccnc3)cc(C(F)(F)F)c12,-3,3,2,2,101,2,x
S=c1nccc(-c2ccc(Cl)cc2)[nH]1,56*,-11,-2,-49,99,12,41*
SMILES,Runt-CBFb FRET,p-CIP stab down,RanGTP-Imp inh,Hck Nef HTS,Pemphigus Ab inh,Runt-SMMHC FRET,Runt-CBFb TRFRET
CCCCN(C(=O)CCCc1nc2ccccc2s1)c1c(N)n(CC(C)C)c(=O)[nH]c1=O,x,x,x,x,105,x,x
O=C(COC(=O)/C=C/c1cccc(F)c1)Nc1ccc(Cl)cn1,-1,5,-2,18,101,-3,x
Cc1ccc2nc(N3CCN(C)CC3)c(C#N)cc2c1,4,-5,6,5,103,12,x
CCN(C[C@H]1N[C@@](CC)(C(=O)OC)[C@H]2C(=O)N(C)C(=O)[C@@H]12)C(=O)Nc1ccccc1,x,x,x,x,87,x,x
CCCn1nc(NC(=O)c2cccs2)c2cc3cccc(C)c3nc21,64*,2,95*,32,100,85*,27
COc1ccc(OC)c(S(=O)(=O)N(C(C)=O)c2ccc3oc(=O)sc3c2)c1,67*,7,-1,19,99,x,12
C[C@@H](NC(=O)[C@@H]1Cc2ccccc2CN1C(=O)OC(C)(C)C)C(=O)NC1CCCCC1,x,-13,-2,x,92,x,x
CC(=O)Nc1ccc(S(=O)(=O)Nc2nc3cc4c(cc3nc2Cl)OCCO4)cc1,51*,-8,11,89*,88,75*,36
CCOc1ccc(CN2CCN(Cc3cccn3-c3ncccn3)CC2CCO)cc1 (configuration not stated),-1,14,-1,3,101,-7,x
O=C(Nc1ccc(-c2nc3ccccc3s2)c(O)c1)C1=COCCO1,59*,-3,-31,67*,89,128*,2
Cc1ccnc(NC(=O)CNC(=O)c2ccccc2Br)c1,x,-1,1,x,111,x,x
Cc1cccc2cc(C(c3nnnn3Cc3ccccc3)N3CCN(c4ccccc4)CC3)c(=O)[nH]c12 (configuration not stated),51*,0,6,-1,96,-1,i
COc1ccc(CN(C)CCCn2cnc3c(OC)ncnc32)cc1OC,x,x,x,x,101,x,x
CC(=O)N(c1ccc2oc(=O)sc2c1)S(=O)(=O)c1ccccc1,60*,-15,0,8,100,38,17
CCc1ccccc1N1CSC2=C(C#N)C(c3ccccc3F)CC(=O)N2C1 (configuration not stated),60*,-28,u,3,88,92*,0
CNC(=S)N(Cc1cc2ccc(OC)cc2[nH]c1=O)CC1CCCO1 (configuration not stated),63*,-6,7,17,111,40,26
O=C1c2ccccc2-c2c1cccc2C(=O)N(CCO)CCO,75*,-18,-3,-1,82,-1,-26
CCc1ccc2[nH]c3nc(C)cc(C)c3c(=O)c2c1,58*,-5,13,22,96,83*,-141
Cc1ccc(/C=C/C(=O)NCc2ccco2)o1,26,-13,6,4,x,17,x
NC(=S)N/N=C/c1coc2cc(Br)ccc2c1=O,1,-17,6,30,106,-5,x
COc1ccccc1C(=O)Nc1nc2ccccc2s1,x,4,3,x,109,x,x
O=C(CCSc1ccccn1)c1ccccc1,59*,-6,2,14,93,45,5
CCc1nnc(NC(=O)CSc2nnc(-c3cccnc3)n2CC)s1,77*,0,u,4,80,-9,-10
O=C(CN1CCOCC1)Nc1ccccc1Cl,0,-7,-2,-2,100,-1,x
CC(=O)Nc1ccc(NC(=O)CSc2nc3[nH]ncc3c(=O)n2-c2ccccc2)cc1,x,1,2,x,106,x,x
O=C(O)C1Cc2c([nH]c3ccccc23)C(c2ccc3c(c2)OCO3)N1 (configuration not stated),4,-2,-3,1,119,48,x
